{"source": "ChEMBL document CHEMBL5647697", "about": "“Akt inhibition synergizes with polycomb repressive complex 2 inhibition in the treatment of multiple myeloma” (2019)", "key": {"MM1.S [1]": {"tested_on": "MM1.S", "assay": "Upregulation of EZH1 mRNA expression in human MM1.S cells at 0.03 to 3 micromo/L at 6 to 48 hrs by qRT-PCR analysis", "type": "functional, cell-based", "conditions": "dose 0.03-3 µmol/L, time 6-48 hrs", "outline": "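EZH1 mRNA was measured by qRT-PCR in MM.1S and H929 cells. Dose series: cells were treated with graded TAS-117 for 24 h. Time course: cells were treated with 3 μmol/L for the indicated times. Fold change is after GAPDH normalization, relative to the untreated control. Data are SD of triplicates.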"}, "MM1.S [2]": {"tested_on": "MM1.S", "assay": "Cytotoxicity against human MM1.S cells assessed as reduction in cell viability at 0.3125 to 10 micromol/L after 48 hrs by MTS assay", "type": "functional, cell-based", "conditions": "dose 0.3125-10 µmol/L", "outline": "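Seven myeloma lines (MM.1S, H929, OPM2/BTZ among them) exposed to TAS-117 at increasing concentrations up to 10 μmol/L for 48 h. Viability read by MTS against an untreated control; mean ± SD of triplicates.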"}, "NCI-H929 [3]": {"tested_on": "NCI-H929", "assay": "Cytotoxicity against human NCI-H929 cells transduced with EZH1 assessed as enhanced sensitivity at 0.156 to 2.5 micromol/L 48 hrs by MTS assay", "type": "functional, cell-based", "conditions": "dose 0.156-2.5 µmol/L", "outline": "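MM.1S or H929 cells transduced with lentiviral shRNA against EZH1 or against luciferase (shLuc control), then given TAS-117 at the indicated doses for 48 h. Viability by MTS relative to untreated control; mean ± SD of triplicates; compared with shLuc.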"}, "MM1.S [4]": {"tested_on": "MM1.S", "assay": "Induction of apoptosis in human MM1.S cells assessed as late apoptotic cells preincubated in presence of 5 micromol/L UNC1999 for 48 hrs followed by compound addition at 2 micromol/L incubated for 12 hrs by annexin V/PI staining based flow cytometry (reference value: 3.6%)", "type": "functional", "conditions": "dose 2 µmol/L, at 2 µM"}, "OPM-2/BTZ [5]": {"tested_on": "OPM-2/BTZ", "assay": "Downregulation of CDK2 protein expression in human OPM-2/BTZ cells incubated at 0.3 to 3 micromol/L for 48 hrs by Western blot analysis", "type": "functional, cell-based", "conditions": "dose 0.3-3 µmol/L"}, "MM1.S [6]": {"tested_on": "MM1.S", "assay": "Synergistic activity against human MM.1S cells assessed as combination index […] at 0.125 uM incubated for 48 hrs by […]", "type": "functional", "outline": "(§1)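 Cells were exposed to the EZH2/EZH1 inhibitor (UNC1999 or GSK126) for 72 h in total, with the Akt inhibitor added for the last 48 h. Viability was read by MTS assay relative to untreated control cells, in triplicate. The combination index for each dose pair came from isobologram analysis.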"}, "OPM-2 [7]": {"tested_on": "OPM-2", "assay": "Synergistic activity against human OPM-2 cells assessed as combination index preincubated in presence of 5 uM GSK126 for 72 hrs followed by compound addition at 1.25 uM incubated for 48 hrs by MTT assay", "type": "functional"}, "OPM-2/BTZ [8]": {"tested_on": "OPM-2/BTZ", "assay": "Downregulation of E2F1 protein expression in human OPM-2/BTZ cells incubated at 0.3 to 3 micromol/L for 48 hrs by Western blot analysis", "type": "functional, cell-based", "conditions": "dose 0.3-3 µmol/L"}, "MM1.S [9]": {"tested_on": "MM1.S", "assay": "Synergistic activity against human MM.1S cells assessed as combination index […] compound addition at 0.125 uM incubated for 48 hrs by […]", "type": "functional", "outline": "as §1"}, "MM1.S [10]": {"tested_on": "MM1.S", "assay": "Downregulation of CDK2 protein expression in human MM1.S cells incubated at 0.3 to 3 micromol/L for 48 hrs by Western blot analysis", "type": "functional, cell-based", "conditions": "dose 0.3-3 µmol/L", "outline": "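MM.1S and H929 cells given TAS-117 at the indicated doses for 48 h. Protein levels assessed by immunoblot.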"}, "OPM-2 [11]": {"tested_on": "OPM-2", "assay": "Synergistic activity against human OPM-2 cells assessed as combination index preincubated in presence of 2.5 uM GSK126 for 72 hrs followed by compound addition at 5 uM incubated for 48 hrs by MTT assay", "type": "functional"}, "NCI-H929 [12]": {"tested_on": "NCI-H929", "assay": "Synergistic activity against human NCI-H929 cells assessed as combination index preincubated in presence of 2.5 uM UNC1999 […] at 0.5 uM incubated for 48 hrs by […]", "type": "functional", "outline": "as §1"}, "MM1.S [13]": {"tested_on": "MM1.S", "assay": "Upregulation of EZH1 mRNA expression in human MM1.S cells transduced with EZH1 at 0.3 micromol/L after 24 hrs by qRT-PCR analysis relative to control", "type": "functional, cell-based", "conditions": "dose 0.3 µmol/L", "outline": "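MM.1S cells were transduced with lentiviral shRNA against EZH1 or luciferase (shLuc control). Cells were then given graded TAS-117 for 24 h. EZH1 mRNA was measured by qRT-PCR and normalized to GAPDH.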"}, "OPM-2/BTZ [14]": {"tested_on": "OPM-2/BTZ", "assay": "Synergistic activity against human OPM-2/BTZ cells assessed as combination index preincubated in presence of 5 uM GSK126 for 72 hrs followed by compound addition at 0.5 uM incubated for 48 hrs by MTT assay", "type": "functional"}, "OPM-2/BTZ [15]": {"tested_on": "OPM-2/BTZ", "assay": "Downregulation of E2F1 mRNA expression in human OPM-2/BTZ cells incubated at 0.3 to 3 micromol/L for 48 hrs by qRT-PCR analysis", "type": "functional, cell-based", "conditions": "dose 0.3-3 µmol/L"}, "[16]": {"target": "Serine/threonine-protein kinase AKT (Homo sapiens) (UniProt P31751+Q9Y243+P31749)", "sequence (P31749 whole entry, looked up)": "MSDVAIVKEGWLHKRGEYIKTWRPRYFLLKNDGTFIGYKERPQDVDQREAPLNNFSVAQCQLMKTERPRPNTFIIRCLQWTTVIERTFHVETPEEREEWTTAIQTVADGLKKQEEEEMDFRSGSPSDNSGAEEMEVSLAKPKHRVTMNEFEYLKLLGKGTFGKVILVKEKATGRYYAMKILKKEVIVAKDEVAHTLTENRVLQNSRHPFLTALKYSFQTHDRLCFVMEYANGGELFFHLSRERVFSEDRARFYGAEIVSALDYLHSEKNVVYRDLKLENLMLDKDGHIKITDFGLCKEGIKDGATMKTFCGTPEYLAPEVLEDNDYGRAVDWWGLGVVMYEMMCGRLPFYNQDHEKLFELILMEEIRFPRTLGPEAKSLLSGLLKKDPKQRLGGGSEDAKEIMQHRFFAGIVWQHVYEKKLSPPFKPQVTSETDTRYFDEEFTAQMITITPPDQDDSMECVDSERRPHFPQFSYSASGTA", "sequence (P31751 whole entry, looked up)": "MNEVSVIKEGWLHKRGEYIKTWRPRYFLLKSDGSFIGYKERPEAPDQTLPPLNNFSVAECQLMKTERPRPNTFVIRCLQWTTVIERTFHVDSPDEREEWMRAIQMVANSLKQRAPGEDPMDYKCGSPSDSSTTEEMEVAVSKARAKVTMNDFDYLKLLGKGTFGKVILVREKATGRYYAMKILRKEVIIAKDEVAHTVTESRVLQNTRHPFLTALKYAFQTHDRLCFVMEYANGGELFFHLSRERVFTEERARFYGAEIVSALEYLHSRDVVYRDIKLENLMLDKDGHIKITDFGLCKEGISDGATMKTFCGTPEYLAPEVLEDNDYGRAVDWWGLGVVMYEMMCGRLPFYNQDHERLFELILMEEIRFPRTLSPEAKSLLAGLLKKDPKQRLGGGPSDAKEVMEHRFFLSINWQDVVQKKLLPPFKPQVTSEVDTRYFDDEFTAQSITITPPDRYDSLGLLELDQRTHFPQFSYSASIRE", "sequence (Q9Y243 whole entry, looked up)": "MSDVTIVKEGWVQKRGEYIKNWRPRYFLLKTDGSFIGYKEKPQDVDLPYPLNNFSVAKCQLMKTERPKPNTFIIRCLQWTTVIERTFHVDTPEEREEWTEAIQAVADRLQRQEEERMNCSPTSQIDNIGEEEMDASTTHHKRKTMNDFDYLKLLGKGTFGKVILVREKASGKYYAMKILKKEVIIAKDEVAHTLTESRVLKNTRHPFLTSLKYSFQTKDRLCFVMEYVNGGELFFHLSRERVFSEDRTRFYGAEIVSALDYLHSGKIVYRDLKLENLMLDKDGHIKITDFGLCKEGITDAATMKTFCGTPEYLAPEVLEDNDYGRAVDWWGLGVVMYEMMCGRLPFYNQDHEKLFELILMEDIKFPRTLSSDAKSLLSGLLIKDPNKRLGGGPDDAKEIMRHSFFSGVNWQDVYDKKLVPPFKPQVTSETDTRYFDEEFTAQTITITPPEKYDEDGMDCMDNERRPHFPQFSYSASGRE", "assay": "Inhibition of Akt phosphorylation in human OPM-2/BTZ cells after 48 hrs at 0.3 to 2 micromol/L for 48 hrs by Western blot analysis", "type": "cell-based", "conditions": "dose 0.3-2 µmol/L"}, "MM1.S [17]": {"tested_on": "MM1.S", "assay": "Synergistic activity against human MM.1S cells assessed as combination index […] at 0.25 uM incubated for 48 hrs by […]", "type": "functional", "outline": "as §1"}, "NCI-H929 [18]": {"tested_on": "NCI-H929", "assay": "Upregulation of EZH1 protein expression in human NCI-H929 cells at 0.03 to 3 micromol/L after 48 hrs by Western blot analysis", "type": "functional, cell-based", "conditions": "dose 0.03-3 µmol/L", "outline": "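MM.1S and H929 cells were treated with graded TAS-117 for 48 h. EZH1 was detected by immunoblot and quantified relative to the GAPDH loading control.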"}, "MM1.S [19]": {"tested_on": "MM1.S", "assay": "Downregulation of H3K27me3 levels in human MM1.S cells […] at 0.3 micromol/L after 48 hrs by Western blot analysis relative to control", "type": "functional, cell-based", "conditions": "dose 0.3 µmol/L", "outline": "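MM.1S cells transduced with lentiviral shRNA against EZH1 or luciferase, then treated with TAS-117 at the indicated doses for 48 h. H3K27me3 immunoblot with H3 as loading control.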"}, "NCI-H929 [20]": {"tested_on": "NCI-H929", "assay": "Synergistic activity against human NCI-H929 cells assessed as combination index […] in presence of 2.5 uM UNC1999 […] at 0.125 uM incubated for 48 hrs by […]", "type": "functional", "outline": "as §1"}, "OPM-2/BTZ [21]": {"tested_on": "OPM-2/BTZ", "assay": "Downregulation of EZH2 protein expression in human OPM-2/BTZ cells at 0.3 to 5 micromol/L for 6 to 48 hrs by Western blot analysis", "type": "functional, cell-based", "conditions": "dose 0.3-5 µmol/L, time 6-48 hrs"}, "OPM-2/BTZ [22]": {"tested_on": "OPM-2/BTZ", "assay": "Synergistic activity against human OPM-2/BTZ cells assessed as combination index preincubated in presence of 5 uM GSK126 for 72 hrs followed by compound addition at 2 uM incubated for 48 hrs by MTT assay", "type": "functional"}, "NCI-H929 [23]": {"tested_on": "NCI-H929", "assay": "Synergistic activity against human NCI-H929 cells assessed as combination index […] at 0.25 uM incubated for 48 hrs by […]", "type": "functional", "outline": "as §1"}, "OPM-2 [24]": {"tested_on": "OPM-2", "assay": "Synergistic activity against human OPM-2 cells assessed as combination index preincubated in presence of 2.5 uM GSK126 for 72 hrs followed by compound addition at 1.25 uM incubated for 48 hrs by MTT assay", "type": "functional"}, "NCI-H929 [25]": {"tested_on": "NCI-H929", "assay": "Synergistic activity against human NCI-H929 cells assessed as combination index […] in presence of 5 uM GSK126 […] compound addition at 0.125 uM incubated for 48 hrs by […]", "type": "functional", "outline": "as §1"}}, "note": "The source made the active and inactive calls. No cut-off for these calls is given here."}
{"smiles": "C[C@]1(O)C[C@@](N)(c2ccc(-c3nc4n(c3-c3ccccc3)COc3ccncc3-4)cc2)C1", "note": "[PIFUSERTIB]", "values": [{"measurement": "Activity", "setting": "MM1.S [1]", "value": "Dose-Dependent Effect"}, {"measurement": "Activity", "setting": "MM1.S [2]", "value": "Active"}, {"measurement": "Activity", "setting": "NCI-H929 [3]", "value": "Active"}, {"measurement": "Activity", "setting": "MM1.S [4]", "value": 25.3, "unit": "%"}, {"measurement": "Activity", "setting": "OPM-2/BTZ [5]", "value": "Active"}, {"measurement": "CI", "setting": "MM1.S [6]", "value": 0.27}, {"measurement": "CI", "setting": "OPM-2 [7]", "value": 1.44}, {"measurement": "Activity", "setting": "OPM-2/BTZ [8]", "value": "Active"}, {"measurement": "CI", "setting": "MM1.S [9]", "value": 0.751}, {"measurement": "Activity", "setting": "MM1.S [10]", "value": "Active"}, {"measurement": "CI", "setting": "OPM-2 [11]", "value": 6.9}, {"measurement": "CI", "setting": "NCI-H929 [12]", "value": 0.807}, {"measurement": "Activity", "setting": "MM1.S [13]", "value": "Active"}, {"measurement": "CI", "setting": "OPM-2/BTZ [14]", "value": 1.112}, {"measurement": "Activity", "setting": "OPM-2/BTZ [15]", "value": "Active"}, {"measurement": "inhibition", "setting": "[16]", "value": "Active"}, {"measurement": "CI", "setting": "MM1.S [17]", "value": 0.826}, {"measurement": "Activity", "setting": "NCI-H929 [18]", "value": "Active"}, {"measurement": "Activity", "setting": "MM1.S [19]", "value": "Active"}, {"measurement": "CI", "setting": "NCI-H929 [20]", "value": 0.783}, {"measurement": "Activity", "setting": "OPM-2/BTZ [21]", "value": "Active"}, {"measurement": "CI", "setting": "OPM-2/BTZ [22]", "value": 0.967}, {"measurement": "CI", "setting": "NCI-H929 [23]", "value": 0.712}, {"measurement": "CI", "setting": "OPM-2 [24]", "value": 1.462}, {"measurement": "CI", "setting": "NCI-H929 [25]", "value": 7.124}]}
